Compound activity as filed in PubChem.
Rows were chosen to be rich in hits. Some 2.2% of all compounds tested hit in one or more screens of this group.
EBI2 antag: EBI2 (human) antagonism; 360,000 compounds, 0.81% hits; EBI2 beta-arrestin recruitment, luminescence, 7a,25-OHC stimulated; inhibition, % at 5 µM; P32249; in the data active = inhibition above about 38%;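 also: enzyme fragment complementation signal reports receptor beta-arrestin coupling in cells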
CCR6 antagonist: antagonists of human CCR6 receptor; P51684; CHO-K1 CCR6 PathHunter beta-arrestin, luminescence, CCL20-stimulated; inhibition, % at 20 µM; 340,000 compounds, 0.49% hits;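 active = compounds whose inhibition of the agonist-driven luminescence signal at 20 µM reaches about 50%, limit read from the data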;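 also: cells stimulated with CCL20 at 14 nM final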
Target sequence (P51684 whole entry, looked up): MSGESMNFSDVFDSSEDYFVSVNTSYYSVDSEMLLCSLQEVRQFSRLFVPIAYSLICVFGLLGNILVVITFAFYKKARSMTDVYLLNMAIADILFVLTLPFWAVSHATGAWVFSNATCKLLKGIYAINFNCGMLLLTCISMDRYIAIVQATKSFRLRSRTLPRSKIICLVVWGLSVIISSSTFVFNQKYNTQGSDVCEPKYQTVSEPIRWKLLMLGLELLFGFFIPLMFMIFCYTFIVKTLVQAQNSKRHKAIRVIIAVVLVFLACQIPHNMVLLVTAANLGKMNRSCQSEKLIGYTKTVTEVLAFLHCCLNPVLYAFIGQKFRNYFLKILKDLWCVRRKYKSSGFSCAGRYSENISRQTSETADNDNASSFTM
CXCR6 block: CXCR6 (human) receptor inhibition. O00574. CHO-K1 PathHunter CXCR6 beta-arrestin, luminescence. inhibition, % at 20 µM. 360,000 compounds, 0.36% hits; in the data active = inhibition above about 34%, passing the limit was not always enough;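 also: antagonist mode with CXCL16 agonist at 10 nM final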
Target sequence (O00574 whole entry, looked up): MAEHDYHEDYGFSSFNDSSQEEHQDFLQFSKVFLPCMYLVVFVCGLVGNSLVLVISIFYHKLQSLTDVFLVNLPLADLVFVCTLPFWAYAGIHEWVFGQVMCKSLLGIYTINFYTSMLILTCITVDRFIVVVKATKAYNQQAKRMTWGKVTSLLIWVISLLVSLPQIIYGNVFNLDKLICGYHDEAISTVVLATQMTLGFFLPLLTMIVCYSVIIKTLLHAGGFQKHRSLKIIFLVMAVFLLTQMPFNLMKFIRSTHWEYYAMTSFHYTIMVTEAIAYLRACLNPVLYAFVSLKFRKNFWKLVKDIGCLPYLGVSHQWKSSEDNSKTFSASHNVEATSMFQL
APJ agonist: activates the human apelin receptor APJ. P35414. CHO-K1 APJ PathHunter beta-arrestin, luminescence; 0% DMSO wells, 100% apelin. activation, % at 20 µM. 330,000 compounds, 0.11% hits;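 active = activation more than six SD over the plate average, tested at 20 µM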
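Test system: CHO-K1 APJ beta-arrestin complementation cell line. Amount: cell density 1000 per well. Controls: DMSO negative, 10 nM Apelin-13 positive. Signal: luminescent beta-gal fragment complementation, chemiluminescent substrate. Read-out basis: agonist-driven arrestin binding to APJ. Timing: compound stimulation 90 min at 25 °C, detection 60 min.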
APJ antag: antagonists of human APJ apelin receptor; P35414; CHO-K1 APJ beta-arrestin complementation, luminescence; inhibition, % at 20 µM; 330,000 compounds, 0.32% hits;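 active = inhibition above about 40% at 20 µM, limit read from the data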;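 also: cells challenged with 10 nM apelin-13 agonist together with compound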
HTR2A ag: activates the mouse 5-HT2A serotonin receptor; 360,000 compounds, 0.66% hits; AID 624169; activation, % at 7.6 µM; CHO-K1 mHTR2A beta-arrestin complementation, luminescence; percent of 30 µM serotonin response;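 active = activation above a run cutoff, the mean activation of all tested compounds plus 3 SD, cut at about 14% in these data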
OPRM1 ag: counter-screen for mouse HTR2A agonists: human mu opioid receptor agonists | activation, % at 9.3 µM | U2OS OPRM1 beta-arrestin PathHunter, luminescence; DMSO 0%, DAMGO 9.3 µM 100% | shares compounds with HTR2A ag | 2,300 compounds, 5.3% hits;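 active = mean activation above the mean of DMSO-only wells plus 3 SD, cut at about 0.5% in these data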
HTR2A ag conf: confirmation of mouse HTR2A serotonin receptor agonists; shares compounds with HTR2A ag; CHO-K1 PathHunter beta-arrestin recruitment, luminescence; DMSO 0%, 30 µM serotonin 100%; activation, % at 7.6 µM; 2,300 compounds, 19% hits;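 active = mean activation across triplicates above the hit threshold derived in the original primary screen, cut at about 15% in these data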
Each line names hits and unclear results; the compound was inactive in the other large screens (follow-up assays come after a bar, where shown).

COc1ccc(-c2nc3n(c2C)CCC3)cc1	HTR2A ag 23.1 | OPRM1 ag inactive | HTR2A ag conf 15.4
CC(=O)N1CCc2cc(C(=O)CN3CCN(c4cccc(Cl)c4)CC3)ccc21	HTR2A ag 25 | OPRM1 ag inactive | HTR2A ag conf 90
CS(=O)(=O)c1ccc(NS(=O)(=O)c2ccc(Cl)c(C(=O)NCc3ccco3)c2)cc1	HTR2A ag 19.2 | OPRM1 ag inactive | HTR2A ag conf inactive
CCc1nc2c(OCc3ccccc3)cccn2c1N(C)C(=O)c1ccc2c(c1)OCO2	HTR2A ag 14.5 (no result: CCR6 antagonist, APJ agonist, APJ antag) | OPRM1 ag inactive | HTR2A ag conf inactive
CC1C(=O)OC2C1CCC1(C)C3(C)C(=O)C=CC213 (stereo not given)	none (no result: CCR6 antagonist, APJ agonist, APJ antag)
CC(C)C[C@H]1CN(CCCC[C@H]2CNC(=O)C(=O)N2CC2CCCCC2)C(=O)C(=O)N1CC1CCCCC1	none (no result: CCR6 antagonist, APJ agonist, APJ antag)
CCN1C(C#N)=C(C#N)N=C(C)CC1(C)C	HTR2A ag 25 | OPRM1 ag inactive | HTR2A ag conf inactive
CCOC(=O)C1(C)CCN1C(=O)c1ccc(SC(F)(F)F)cc1 (stereo not given)	HTR2A ag 16 (no result: CCR6 antagonist, APJ agonist, APJ antag) | OPRM1 ag inactive | HTR2A ag conf inactive
Nc1nc(N)c(N=O)c(Nc2cccc(Cl)c2)n1	none (no result: CCR6 antagonist, APJ agonist, APJ antag)
COc1ccc2oc3cc(NCCN(C)C)ccc3c(=O)c2c1	none (no result: CCR6 antagonist, APJ agonist, APJ antag)
CCc1nc2ccc(C(=O)NCCOc3ccc(OC)cc3)cn2c1N(CCC(C)C)CCN(C)C	none (no result: CCR6 antagonist, APJ agonist, APJ antag)
CC(C)(C)NC(=O)COc1ccc(CNCc2ccccn2)cc1	HTR2A ag 14.5 | OPRM1 ag inactive | HTR2A ag conf inactive
O=C(CN1CCN(c2ncc(C(F)(F)F)cc2Cl)CC1)N1CCN(c2ncc(C(F)(F)F)cc2Cl)CC1	none
C=CCNC(=S)Nc1cc(S(=O)(=O)N2CCOCC2)ccc1-n1cncn1	none
COc1ccc(-n2ncc3c(=O)n(CC(=O)N(C(C)C)C(C)C)cnc32)cc1	HTR2A ag 37 | OPRM1 ag inactive | HTR2A ag conf inactive
CCc1cc2c(SCc3ccc(C(=O)OC)o3)ncnc2s1	HTR2A ag 14.6 | OPRM1 ag inactive | HTR2A ag conf inactive
CC(=O)NCc1ccc2[nH]c(C)cc2c1	HTR2A ag 17.0 | OPRM1 ag inactive | HTR2A ag conf inactive
Cc1cccc(CN2CCN(C3CN(Cc4ccc([N+](=O)[O-])cc4)S(=O)(=O)C3)CC2)c1 (stereo not given)	none (no result: CCR6 antagonist, APJ agonist, APJ antag)
CCN(CC(=O)Nc1ccccc1C(F)(F)F)CC(=O)c1[nH]c(C)c(C(C)=O)c1C	none (no result: CCR6 antagonist, APJ agonist, APJ antag)
COc1ccc(CNC(=S)N2CCN(Cc3ccccc3)CC2)cc1	HTR2A ag 18.6 | OPRM1 ag inactive | HTR2A ag conf inactive
COc1ccc(-c2csc(C(C)(O)c3ccc(F)c(F)c3)n2)cc1 (stereo not given)	HTR2A ag 15 (no result: CCR6 antagonist, APJ agonist, APJ antag) | OPRM1 ag inactive | HTR2A ag conf inactive
COc1cc(OC)nc(Nc2nc(C(N)Cc3ccc(Cl)cc3)cs2)n1 (stereo not given)	none (no result: CCR6 antagonist, APJ agonist, APJ antag)
CSCCC(c1nc2ccccc2[nH]1)n1c(-c2ccc3ncccc3c2)nc2ccccc21 (stereo not given)	none (no result: CCR6 antagonist, CXCR6 block, APJ agonist, APJ antag)
CCOC(=O)C1CCN(C(=O)CN2C(=O)CSc3ccc(S(=O)(=O)N4CCOCC4)cc32)CC1	HTR2A ag 34.9 | OPRM1 ag inactive | HTR2A ag conf inactive
CCCCNC(=O)c1cnc(Cc2c[nH]c3ccccc23)c(I)c1	none (no result: CCR6 antagonist, APJ agonist, APJ antag)
CN(Cc1ccccc1)S(=O)(=O)c1ccc(OCC(=O)NCc2ccccn2)cc1	HTR2A ag 17.6 | OPRM1 ag inactive | HTR2A ag conf inactive
O=C(NC1CCC1)C1CCC(=O)N(Cc2ccc(Cl)cc2)C1 (stereo not given)	none (no result: CCR6 antagonist, APJ agonist, APJ antag)
O=C(NC1CCCCC1)C1c2ccccc2OCC(=O)N1CCc1c[nH]c2ccccc12 (stereo not given)	none (no result: CCR6 antagonist, APJ agonist, APJ antag)
COc1cc2c(cc1OC)-c1cc(Nc3ccccc3C)nc(=O)n1CC2	HTR2A ag 17.9 | OPRM1 ag inactive | HTR2A ag conf inactive
Cc1cc(C)n(CCN(C)C(=O)C2CCC(=O)N(CCc3cccc(F)c3)C2)n1 (stereo not given)	HTR2A ag 15.0 | OPRM1 ag inactive | HTR2A ag conf inactive
COC(=O)C1=C(C)N(CCc2c[nH]c3ccc(OC)cc23)C(=O)C1	HTR2A ag 17.2 | OPRM1 ag inactive | HTR2A ag conf inactive
Nc1c(Cl)cc(N=Nc2ccccc2)cc1Cl	none (no result: APJ agonist, APJ antag)
O=S1(=O)N[C@@H](Cc2ccccc2)COc2cccc(N3CCC[C@@H]3CO)c21	none (no result: CCR6 antagonist, APJ agonist, APJ antag)
CCN(CC)S(=O)(=O)c1ccc(Cl)c(C(=O)NCc2ccco2)c1	none
Cc1cc(=O)[nH]c(SCc2csc(-c3ccccc3)n2)n1	none
Cc1c(C(=O)Nc2ccc(-c3nnc4n3CCCCC4)cc2)oc2ccc(Br)cc12	HTR2A ag 18.4 | OPRM1 ag inactive | HTR2A ag conf inactive
CC1(C(=O)Nc2cccc3ccccc23)CCN1C(=O)Cc1ccc(Cl)cc1Cl (stereo not given)	none (no result: CCR6 antagonist, APJ agonist, APJ antag)
CCC(C(=O)O)n1cnc2scc(-c3ccc(C)c(C)c3)c2c1=O (stereo not given)	HTR2A ag 24.1 | OPRM1 ag inactive | HTR2A ag conf inactive
COc1ccc(S(=O)(=O)N2CCCN(CC(=O)Nc3ccc(OC)c(Cl)c3)CC2)cc1	none
Cc1nc2ccc([N+](=O)[O-])cc2nc1C	none
Cc1ccc(CN2CCNC(=O)C2CC(=O)N(C)C2CCCCC2)o1 (stereo not given)	none
CCc1ccc(CN(C(=O)c2oc3ccccc3c2C)C2CCS(=O)(=O)C2)cc1 (stereo not given)	HTR2A ag 15 | OPRM1 ag inactive | HTR2A ag conf inactive
COc1ccc2[nH]cc(CCNC(=O)C3CC(=O)N(c4ccc(Cl)cc4)C3)c2c1 (stereo not given)	HTR2A ag 15.7 | OPRM1 ag inactive | HTR2A ag conf inactive
